Compound activity (PubChem BioAssay)
rRNA inh HTS = inhibitors of bacterial rRNA selective over humanized ribosomes; GFP signal change (wild-type ribosome), % (concentration not given with the values); hit rate 1.6% among 350,000; E. coli WT GFP vs humanized-ribosome RFP mutants, fluorescence, 24 h; active compounds read low; DMSO median 0, no signal -100;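 active = significant combined selectivity score with lowered wild-type GFP, culture density cut under 30%, mutant RFP and density less affected; inactive = any of these conditions unmet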
FGF22 binding = shifts melting point of recombinant human FGF22; Q9HCT0; recombinant FGF22 thermal shift, SYPRO orange fluorescence; percent of sucrose octasulfate shift, DMSO zero; activity (Tm shift, normalised), % at 9.99 µM; hit rate 1.5% among 340,000; AID 651658;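 active = mean Tm shift, scaled 0 neutral to 100 positive control, at about 1.3% or above, every replicate too, limit read from the data; inconclusive = no clear call, values can overlap the other calls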
Target sequence (Q9HCT0 whole entry, looked up): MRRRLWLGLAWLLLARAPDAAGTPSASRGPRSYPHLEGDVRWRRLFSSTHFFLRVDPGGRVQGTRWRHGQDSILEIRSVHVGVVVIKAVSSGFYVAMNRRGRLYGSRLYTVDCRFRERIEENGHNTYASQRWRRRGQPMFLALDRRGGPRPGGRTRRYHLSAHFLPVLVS
PglD DTNB = PglD (C. jejuni) enzyme inhibition; AID 602405; hit rate 0.098% among 360,000; inhibition, % at 12.5 µM; purified PglD enzyme, DTNB colorimetric CoA detection; in the data active = inhibition above about 16%, passing the limit was not always enough; inconclusive = no clear call, values can overlap the other calls
Cneo AK release = Cryptococcus neoformans lysis via adenylate kinase release | AID 651654 | lysis activity, % at 15 µM | hit rate 0.2% among 360,000 | C. neoformans lysis, adenylate kinase release luminescence, 4 h; normalised: neutral wells 0, clomiphene wells 100;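 active = mean lysis activity across replicates of at least 80%, whatever share of replicates individually reach that level; inactive = mean lysis activity below 80%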
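Material – Cryptococcus neoformans yeast cells · Quantity – 5 × 10^6 yeast cells/mL · Buffer or medium – YPD medium · Compound – single dose · Timing – 4 h static compound exposure, 37 °C, read 1 h post-reagent · Signal – adenylate kinase release luminescence · Read-out basis – lysis from increased AK signal · Benchmarks – Clomiphene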
PGC1a acetyl inh = modulators of PGC1a acetylation | U2OS PGC1a acetylation, AlphaScreen anti-acetyl-lysine; with virally co-expressed GCN5 acetyltransferase | inhibition, % at 15.6 µM | hit rate 0.17% among 350,000;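 active = every replicate shows inhibition of at least 40%; inconclusive = mean inhibition at least 40% but some replicate below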;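 note: 0% = neutral control wells and 100% = positive control wells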
Vif imaging = HIV Vif inhibition | HEK293T cells, Vif self-association by quenched fluorescence, imaging, 24 h | inhibition, % at 7.49 µM | hit rate 0.35% among 340,000; in the data active = inhibition above about 50%, passing the limit was not always enough; inconclusive = no clear call, values can overlap the other calls; inactive = below about 31%
AID977621 = wild-type E. coli growth inhibition versus H69 humanized strain – H69 mutant RFP, wild-type GFP, cherry-pick, dose response | shares compounds with rRNA inh HTS | fluorescence, 24 h | activity change, negative = inhibition at 50 µM | 1,900 tested, under 10 active | AID 977621;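 active = Wild-type ribosome reporter drop at least double the humanized mutant ribosome reporter drop, growth loss under a set limit; inconclusive = no clear call, values can overlap the other calls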;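 note: wild-type GFP and H69 mutant RFP strains grown together 50/50 in each well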
AID977628 = growth of wild-type and h24-humanized E. coli strains – h24 mutant RFP vs wild-type GFP, cherry-pick, dose response; E. coli WT GFP strain growth, fluorescence, 24 h; 1,900 tested, under 10 active; shares compounds with rRNA inh HTS; activity change, negative = inhibition at 50 µM;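 active = compound lowering the normal-ribosome reporter at least twice as much as the humanized-ribosome reporter, growth loss under a set limit; inconclusive = no clear call, values can overlap the other calls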;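 note: wild-type GFP and h24 humanized RFP strains co-cultured 1 to 1 per well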
Numbers without * were called inactive; ? = inconclusive; · = no result shown. Shown are actives, neighbours in structure and some others; about 2.9% of the full set was active somewhere.

SMILES | rRNA inh HTS | FGF22 binding | PglD DTNB | Cneo AK release | PGC1a acetyl inh | Vif imaging | AID977621 | AID977628
CS(=O)(=O)c1ccc(C(=O)Nc2nc(-c3ccco3)c(-c3ccco3)s2)cc1 | -19* | 0 | -6 | -2 | -7 | -4 | -11 | ?
Nc1[nH]c(C(=O)c2ccccc2)c(-c2ccc(F)cc2)c1C(=O)NCCc1c[nH]c2ccccc12 | -29 | 0 | · | · | · | · | · | ·
C[C@@H]1CN([C@@H](C)CO)C(=O)c2cc(NC(=O)Nc3ccccc3)ccc2O[C@@H](C)CCCCO[C@H]1CN(C)Cc1ccc(C(F)(F)F)cc1 | -4 | 0 | 2 | 0 | -3 | · | · | ·
C(=C(c1ccccc1)c1ccccc1)c1ccccn1 | -39* | 0 | 6 | 11 | -21 | -9 | -1.8 | ·
CCN(CC)S(=O)(=O)c1ccc(N2CCCC2)c(NC(=O)c2ccccc2OC)c1 | -21* | 0 | 1 | 0 | 1 | -3 | -16 | -9.8
CCOC(=O)c1nnn(CC(=O)N2N=C(c3ccccc3)CC2c2ccccc2)c1C(=O)OCC (stereo not given) | · | · | 3 | 0 | · | -4 | · | ·
COc1cccc(-c2ccc3c(c2)[C@@H]2[C@@H](CCN2Cc2ccccc2OC)[C@@H](CO)N3)c1 | 2 | · | 0 | 0 | -20 | · | · | ·
c1ccc(Cn2cnc3ccccc32)cc1 | · | · | -3 | 2 | 1 | -1 | · | ·
CC(=O)Nc1ccc2nc3ccccc3nc2c1 | -26* | 0 | · | · | 2 | -5 | -17 | ·
COc1ccc(NC(=O)CCC(=O)c2cccs2)cc1S(=O)(=O)Nc1ccc(Cl)cc1 | -19* | 0 | · | · | · | 15 | -15 | ·
CN(C)CCNc1ncnc2c1sc1nc(N3CCCC3)c3c(c12)CC(C)(C)OC3 | -21* | 0 | -4 | 3 | -13 | -2 | · | -5.3
COc1ccc(C(=O)n2cnc3ccccc32)cc1[N+](=O)[O-] | -27* | 0 | -1 | 6 | -2 | -1 | 5.4 | 4.4
CSc1ccc(/C=C(\C#N)C(=O)NC2CCCCC2)cc1 | · | · | · | · | · | -3 | · | ·
O=[N+]([O-])c1cc2c(cc1CN1CCN(c3ccccc3F)CC1)OCO2 | 3 | 0 | 3 | 2 | -3 | 2 | · | ·
CCN(CC)CC(=O)Nc1sc2c(c1C(=O)c1ccccc1OC)CCC2 | -22* | 0 | · | · | 0 | -3 | 3 | -9.9
CCOc1ncccc1C(=O)OCC(=O)NCCCc1ccccc1 | -21* | 0 | 1 | 1 | -1 | 5 | -7.2 | -13
C[C@@H]1CN([C@H](C)CO)C(=O)c2cc(NC(=O)C3CCCCC3)ccc2O[C@H]1CN(C)S(=O)(=O)c1ccc(Cl)cc1 | -3 | 0 | -2 | 51 | 17 | · | · | ·
O=C(CN1CC[n+]2c(-c3cccs3)csc21)c1ccc(-c2ccccc2)cc1 | -41* | 0 | · | · | 0 | -8 | 0.078 | -2.2
Cc1ccc(Cc2c(-c3cccc(Br)c3)nc3ccc(C)cn23)cc1 | -27* | 0 | · | · | · | · | 0.33 | -9
Cc1c(C(=O)N/N=C/c2cccnc2)sc(=S)n1C | · | · | · | · | · | 5 | · | ·
Cc1cc(C)cc(NS(=O)(=O)c2c(C(=O)N3CCCCCC3)c(C)n(C)c2C)c1 | -29* | 0 | -2 | 1 | 1 | -2 | -5.3 | -7.1
C[C@H]1CCCCO[C@H](CN(C)C(=O)c2ccccc2)[C@@H](C)CN([C@@H](C)CO)C(=O)c2cc(NC(=O)Nc3ccc(F)cc3)ccc2O1 | -3 | 1 | 8 | 0 | 4 | · | · | ·
CSc1ccc(CN(C)CC(=O)NC(C)c2ccccc2)cc1 (stereo not given) | -31* | 0 | -6 | 2 | -4 | -6 | -6.8 | ·
CCCNC(=O)N1CC2(C1)[C@@H](c1ccccc1)[C@H](CO)N2CC1CCOCC1 | 5 | · | · | · | · | · | · | ·
COc1ccc2c3c([nH]c2c1)[C@@H](CO)N(S(=O)(=O)c1cn(C)cn1)CC31CCN(CC2CCCCC2)CC1 | 4 | · | · | · | -13 | · | · | ·
SMILES | rRNA inh HTS | FGF22 binding | PglD DTNB | Cneo AK release | PGC1a acetyl inh | Vif imaging | AID977621 | AID977628
Cn1nc(C(=O)Nc2cccc(S(=O)(=O)N3CCCCC3)c2)c2ccccc2c1=O | -17* | -1 | 4 | · | -16 | 9 | 0.57 | -0.87
C[C@H]1CN([C@@H](C)CO)C(=O)c2cccc(NS(=O)(=O)c3cn(C)cn3)c2O[C@H]1CN(C)C | -1 | 0 | -1 | 4 | 0 | · | · | ·
O=S(=O)(NCc1ccc2c(c1)OCO2)c1ccc2c(c1)oc1ccccc12 | -19* | 0 | 1 | -1 | -1 | 0 | -17 | ·
CN(CC(=O)Nc1ccc(F)cc1)C(=O)COc1ccc([N+](=O)[O-])cc1Cl | -24* | 0 | -9 | -2 | · | -3 | -16 | -6.8
O=c1[nH]c2cc([N+](=O)[O-])ccc2c2ccccc12 | -13* | 0 | · | · | · | 2 | -2 | ?
C=CCNc1nc(C(=O)OCC)nc2ccccc12 | 3 | 0 | · | · | · | · | · | ·
COC(=O)c1ccc2nc(-c3ccc(OC)c(OC)c3)c(Cc3ccc(C)cc3)n2c1 | -15* | 0 | -5 | 0 | -31 | · | -19 | ·
C[C@H]1CN(C)C(=O)c2cccc(N)c2O[C@@H]1CN(C)C(=O)OC(C)(C)C | -1 | · | · | · | · | · | · | ·
C[C@@H]1CN([C@@H](C)CO)C(=O)c2cc(NC(=O)CCCN(C)C)ccc2O[C@@H](C)CCCCO[C@H]1CN(C)Cc1ccc(C(F)(F)F)cc1 | 7 | 0 | 1 | 1 | -8 | · | · | ·
C[C@H](CO)N1C[C@H](C)[C@@H](CN(C)Cc2cncnc2)Oc2cc(C3=CCCC3)ccc2S1(=O)=O | 4 | 0 | 1 | 3 | 5 | · | · | ·
Cc1ccccc1-c1nc(-c2ccc(Br)o2)no1 | 26 | 0 | -1 | 0 | 6 | -9 | · | ·
CC(C)CC#Cc1ccc([C@H]2[C@@H](CO)N3CCCCN(S(=O)(=O)Cc4ccccc4)C[C@H]23)cc1 | -21* | 0 | 2 | 2 | -29 | · | · | ?
Cc1ccc(S(=O)(=O)NCC[C@@H]2CC[C@@H](NC(=O)c3cnccn3)[C@@H](CO)O2)cc1 | 1 | 0 | 0 | 0 | 3 | · | · | ·
C[C@H]1CN([C@@H](C)CO)C(=O)c2cccc(NC(=O)C3CCCCC3)c2O[C@H]1CN(C)Cc1ccc(-c2ccccc2)cc1 | -11 | · | · | · | 6 | · | · | ·
O=C(CCC1CCCN(C(=O)c2ccsc2)C1)N1CCN(c2ccccn2)CC1 (stereo not given) | -18* | 0 | 3 | -1 | -8 | 8 | -3.6 | -3.5
CCCNC(=O)C[C@@H]1CC[C@@H]2[C@H](COc3ccc(NS(=O)(=O)c4ccccc4C)cc3C(=O)N2C)O1 | -3 | · | -2 | -5 | -5 | · | · | ·
C=CCN(c1ccccc1)S(=O)(=O)c1cccc2cccnc12 | -24* | 0 | · | · | -25 | 18 | 2.3 | ·
